Active and inactive are the calls of the source. The calls are words filed in the database; no cut-off is given here.

In assay [1] the test system is Rattus norvegicus. The assay is described as follows: Antiinflammatory activity of compound expressed as percentage inhibition of carrageenan edema 4 hr after an oral dose of 33 mg/kg. It counts as functional. The gist of the method: (§1)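 Rat carrageenan paw edema, subplantar carrageenan injection, per Winter et al. Oral dosing in water with 4% polyethylene glycol and 0.2% Tween 80, dilute NaOH added as needed to dissolve. Six rats per treated group, eight per vehicle-only or phenylbutazone group, run concurrently. Read-out is mean % inhibition of edema 4 h after the dose versus vehicle controls.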
(Carrageenan injected into the paw causes an acute inflammation.)

The subject of assay [2] is Rattus norvegicus. Briefly: Antiinflammatory activity of compound expressed as percentage inhibition of carrageenan edema 4 hr after an oral dose of 10 mg/kg. Type of assay: functional. The method in brief:
as §1

In assay [3] the test system is Rattus norvegicus. Briefly: Antiinflammatory activity of compound expressed as percentage inhibition of carrageenan edema 4 hr after an oral dose of 10 mg/kg; Not available. Type of assay: functional, organism-based. Further details: dose 10 mg/kg. The gist of the method: as §1

Take `CN1C(C(=O)Nc2cccc(O)n2)=C(O)c2ccccc2S1(=O)=O`: the inhibition in vivo (commonly the drop in the measured response relative to a control, in per cent) at 33 mg/kg in assay [1] is 40%. The molecule further returned an inhibition in vivo at 10 mg/kg in assay [2] of 31%.

Regarding `CN1C(C(=O)O)=C(O)c2ccccc2S1(=O)=O`, at 33 mg/kg the inhibition in vivo in assay [1] was 0%.

The molecule `CN1C(C(=O)Nc2ccc(O)cn2)=C(O)c2ccccc2S1(=O)=O` [HYDROXY PIROXICAM METABOLITE] came in with an inhibition in vivo at 33 mg/kg in assay [1] of 17%. Further, at 10 mg/kg the inhibition in vivo in assay [2] was 15%.

In assay [1], `O=C1NS(=O)(=O)c2ccccc21` [SACCHARIN] returned an inhibition in vivo at 33 mg/kg of 0%.

Turning to `CN1c2c(n3ccccc3nc2=O)-c2ccccc2S1(=O)=O`, the inhibition in vivo at 33 mg/kg in assay [1] is 46%. The molecule also registered an inhibition in vivo at 10 mg/kg in assay [2] of 38%.

On to `CN1C(C(=O)Nc2ncccc2O)=C(O)c2ccccc2S1(=O)=O`, for which the inhibition in vivo at 33 mg/kg in assay [1] was found to be 41%. The inhibition in vivo at 10 mg/kg in assay [2] came out at 13%.

`CN1C(C(=O)Nc2cc(O)ccn2)=C(O)c2ccccc2S1(=O)=O` came in with an inhibition in vivo at 33 mg/kg in assay [1] of 24%. Further, the inhibition in vivo at 10 mg/kg in assay [2] stood at 10%.

Turning to `CN1CC(=O)c2ccccc2S1(=O)=O`, the inhibition entry in assay [3] was “inactive”. In assay [1], the inhibition in vivo at 33 mg/kg came out at 8%.

For `CN1C(=O)c2ccccc2S1(=O)=O`, the inhibition in vivo at 33 mg/kg in assay [1] came to 12%.

`CN1C(C(=O)Nc2ccccn2)=C(O)c2ccccc2S1(=O)=O` [PIROXICAM] returned an inhibition in vivo at 33 mg/kg in assay [1] of 75%. Further, at 10 mg/kg the inhibition in vivo in assay [2] was 67%.

With `CCCCC1C(=O)N(c2ccccc2)N(c2ccccc2)C1=O` [PHENYLBUTAZONE], the inhibition in vivo at 33 mg/kg in assay [1] came to 50%. In assay [2], this molecule returned an inhibition in vivo at 10 mg/kg of 35%.

The values are drawn from ChEMBL document CHEMBL1121713, “Synthesis and antiinflammatory activity of metabolites of piroxicam” (1981).
